Experimental findings from ChEMBL document CHEMBL5678798 (Clin Cancer Res, 2009) are described below.

The subject of series [1] is MHH-ES-1. In words: Antiproliferative activity against human MHH-ES-1 cells assessed as reduction in cell viability after 72 hrs by CellTiter-Glo assay. The series is classed as functional, cell-based. The conditions noted are these: MHH-ES-1, 72 h. Put shortly:
(§1)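 Cells seeded in 96-well plates, left overnight at 37°C, then exposed to a range of test concentrations for 72 h. Viability read by CellTiter-Glo luminescence; IC50 from four-parameter curve fit. Lines kept at 37°C, 5% CO2, in recommended growth medium.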
In general terms: Cellular ATP, detected with luciferase, serves as a proxy for viable cell number.

Series [2] concerns SK-N-MC. In words: Antiproliferative activity against human SK-N-MC cells assessed as reduction in cell viability after 72 hrs by CellTiter-Glo assay. In kind it is functional, cell-based. Summed up: as §1
The test system of series [3] is COLO 205. In words: Induction of cell cycle arrest in human COLO 205 cells assessed as decrease in cells accumulation at S phase at 0.03 to 10 uM incubated for 24 to 48 hrs by propidium iodide staining based flow cytometric analysis. The series is classed as functional. The conditions noted are these: dose 0.03-10 µM, time lower 24.0 hrs, time upper […]. Put shortly:
(§2)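 COLO 205, MCF-7 or NCI-H929 cells seeded in 96-well plates overnight at 37°C, then exposed to DMSO or increasing compound concentrations for 24 or 48 h. Fixed and stained with propidium iodide (Vindelov method), then analysed by flow cytometry for sub-G1, G1, S and G2-M fractions. Experiment repeated twice.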

Series [4] concerns MCF7. The experiment in a line: Induction of cell cycle arrest in human MCF7 cells assessed as increase in cells accumulation at G1 phase at 0.03 to 10 uM incubated for 24 to 48 hrs by propidium iodide staining based flow cytometric analysis. In kind it is functional. The conditions noted are these: dose 0.03-10 µM, time lower 24.0 hrs, time upper […]. Summed up: as §2
Background: Flow cytometry measures light scatter and fluorescence of single cells or particles in a stream.

The nature of series [5]: Toxicity in nu/nu CD-1 mouse xenografted with human COLO 205 cells assessed as reduction in body weight at 30 mg/kg, po administered twice daily for 21 days relative to control. The series is classed as organism-based. Set-up: scale not given: the % may be the effect or the level left. The conditions noted are these: in vivo, 504 h, time 21 day.
The nature of series [6]: Toxicity in nu/nu CD-1 mouse xenografted with human HT-29 cells assessed as reduction in body weight at 30 mg/kg, po for 21 days relative to control. The series is classed as organism-based. Particulars: in vivo, 504 h, time 21 day.
Series [7] is described as follows: In vivo inhibition of IGF1R in mouse NIH-3T3/LISN cells implanted in IGF1-stimulated nu/nu CD-1 mouse assessed as reduction in IGF1R phosphorylation at 10 mg/kg, po pretreated for 4 hrs followed by IGF1 stimulation and measured after 10 min by […] relative to control. Particulars: 4.167 h, time 250 min. The series is classed as functional. Summed up: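 Female nu/nu CD-1 mice, three per group, bearing ~500 mm3 tumors, given one oral dose of compound or vehicle. At 4 h, 10 µg hIGF-I i.v. via tail vein; saline controls. Tumor and blood taken 10 min later. Tumor lysates in RIPA captured on anti-IGF-IR plates and probed with europium anti-phosphotyrosine. Phospho/total IGF-IR expressed as % of ligand-stimulated control. Blood levels by LC-MS/MS.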

The target in series [8] is Cyclin-dependent kinase 16 (Homo sapiens, UniProt Q00536). In words: Inhibition of PCTAIRE1 (unknown origin).
Sequence of Cyclin-dependent kinase 16 (Q00536 whole entry, canonical isoform): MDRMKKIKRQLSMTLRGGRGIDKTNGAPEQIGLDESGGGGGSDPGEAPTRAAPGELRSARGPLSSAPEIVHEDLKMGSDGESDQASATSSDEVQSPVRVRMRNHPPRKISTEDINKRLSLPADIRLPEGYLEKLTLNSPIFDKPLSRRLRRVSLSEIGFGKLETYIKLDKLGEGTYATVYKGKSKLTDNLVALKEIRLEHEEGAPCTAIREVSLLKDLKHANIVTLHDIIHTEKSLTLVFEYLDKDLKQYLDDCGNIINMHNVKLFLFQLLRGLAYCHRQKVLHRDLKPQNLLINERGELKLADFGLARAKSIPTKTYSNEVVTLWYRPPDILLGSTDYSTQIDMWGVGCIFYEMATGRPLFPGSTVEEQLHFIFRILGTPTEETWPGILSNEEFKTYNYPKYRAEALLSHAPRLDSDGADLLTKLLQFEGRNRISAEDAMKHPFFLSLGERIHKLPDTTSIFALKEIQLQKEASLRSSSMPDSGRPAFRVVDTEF
For series [9], the target named is Phosphatidylinositol 4,5-bisphosphate 3-kinase catalytic subunit gamma isoform (Homo sapiens, UniProt P48736). In words: Inhibition of PI3Kgamma (unknown origin).
Series [10] has as its target Protein kinase C theta type (Homo sapiens, UniProt Q04759). The experiment in a line: Inhibition of PKCtheta (unknown origin).
The target of series [11] is Fibroblast growth factor receptor 4 (Homo sapiens) (UniProt P22455). In words: Inhibition of N-terminal His6-tagged recombinant human FGFR4 (442 to 755 residues) expressed in baculovirus infected Sf21 cells at 0.3 uM by filter binding assay relative to control.
The target of series [12] is Homeodomain-interacting protein kinase 3 (Homo sapiens) (UniProt Q9H422). The experiment in a line: Inhibition of N-terminal 6His-tagged recombinant human HIPK3 (161 to 562 residues) expressed in baculovirus infected Sf21 cells at 0.3 uM by filter binding assay relative to control. Put shortly:
(§3)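 Outsourced single-concentration screen in a commercial panel of 233 protein kinases, run as radiometric filter-binding activity assays. Test agent was tested at 0.3 or 3 µmol/L, as given in each line, from a 10 mmol/L DMSO stock. Activity is expressed as percent inhibition relative to control.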

In series [13] the target is Dual specificity mitogen-activated protein kinase kinase 7 (Homo sapiens) (UniProt O14733). In words: Inhibition of N-terminal GST-tagged recombinant human MKK7beta (2 to end residues) expressed in Escherichia coli at 0.3 uM by filter binding assay relative to control. Summed up: as §3
The target of series [14] is Protein-tyrosine kinase 2-beta (Homo sapiens) (UniProt Q14289). The experiment in a line: Inhibition of N-Terminal His6-tagged recombinant full-length human Pyk2 expressed in baculovirus infected Sf21 cells at 0.3 uM by filter binding assay relative to control. Summed up: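 KinaseProfiler panel of 233 kinases: radiometric filter-binding activity assays with compound at 0.3 or 3 µmol/L. Read-out is percent inhibition.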
Sequence of Protein-tyrosine kinase 2-beta (Homo sapiens) (Q14289 whole entry, looked up): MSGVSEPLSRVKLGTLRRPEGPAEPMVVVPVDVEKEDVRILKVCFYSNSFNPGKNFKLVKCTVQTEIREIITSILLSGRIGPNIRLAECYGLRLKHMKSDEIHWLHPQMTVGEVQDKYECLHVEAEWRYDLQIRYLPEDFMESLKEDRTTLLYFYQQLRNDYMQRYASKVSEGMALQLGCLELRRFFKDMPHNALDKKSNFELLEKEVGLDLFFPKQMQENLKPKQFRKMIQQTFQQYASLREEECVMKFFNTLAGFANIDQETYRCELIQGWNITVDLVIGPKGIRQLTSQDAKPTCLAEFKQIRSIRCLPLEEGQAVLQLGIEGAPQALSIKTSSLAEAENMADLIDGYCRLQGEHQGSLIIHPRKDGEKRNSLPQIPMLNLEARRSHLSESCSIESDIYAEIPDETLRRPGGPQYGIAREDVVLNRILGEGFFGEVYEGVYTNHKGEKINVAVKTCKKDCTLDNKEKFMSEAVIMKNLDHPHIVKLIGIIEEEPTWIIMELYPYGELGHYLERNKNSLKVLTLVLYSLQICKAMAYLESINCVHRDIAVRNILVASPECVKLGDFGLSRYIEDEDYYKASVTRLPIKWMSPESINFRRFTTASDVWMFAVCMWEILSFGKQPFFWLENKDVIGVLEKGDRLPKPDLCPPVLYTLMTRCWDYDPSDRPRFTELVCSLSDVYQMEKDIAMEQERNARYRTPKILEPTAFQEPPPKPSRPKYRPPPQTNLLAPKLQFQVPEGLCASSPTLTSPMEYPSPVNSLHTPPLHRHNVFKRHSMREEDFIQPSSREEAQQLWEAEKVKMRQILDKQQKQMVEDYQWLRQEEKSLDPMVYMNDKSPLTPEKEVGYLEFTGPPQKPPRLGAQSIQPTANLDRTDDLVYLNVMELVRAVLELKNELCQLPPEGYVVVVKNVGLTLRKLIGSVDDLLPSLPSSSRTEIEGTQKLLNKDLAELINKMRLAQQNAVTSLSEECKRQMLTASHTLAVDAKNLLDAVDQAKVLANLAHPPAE

In series [15] the target is ALK tyrosine kinase receptor (Homo sapiens) (UniProt Q9UM73). The experiment in a line: Inhibition of N-terminal His6-tagged recombinant human ALK (1058 to end residues) expressed in baculovirus infected Sf21 cells at 3 uM by filter binding assay relative to control. Put shortly: as §3
Series [16] deals with Tyrosine-protein kinase ABL2 (Homo sapiens) (UniProt P42684). The experiment in a line: Inhibition of N-terminal His6-tagged recombinant human Arg (38 to end residues) expressed in baculovirus infected Sf21 cells at 3 uM by filter binding assay relative to control.
Sequence of Tyrosine-protein kinase ABL2 (Homo sapiens) (P42684 whole entry, the tested form may be a part): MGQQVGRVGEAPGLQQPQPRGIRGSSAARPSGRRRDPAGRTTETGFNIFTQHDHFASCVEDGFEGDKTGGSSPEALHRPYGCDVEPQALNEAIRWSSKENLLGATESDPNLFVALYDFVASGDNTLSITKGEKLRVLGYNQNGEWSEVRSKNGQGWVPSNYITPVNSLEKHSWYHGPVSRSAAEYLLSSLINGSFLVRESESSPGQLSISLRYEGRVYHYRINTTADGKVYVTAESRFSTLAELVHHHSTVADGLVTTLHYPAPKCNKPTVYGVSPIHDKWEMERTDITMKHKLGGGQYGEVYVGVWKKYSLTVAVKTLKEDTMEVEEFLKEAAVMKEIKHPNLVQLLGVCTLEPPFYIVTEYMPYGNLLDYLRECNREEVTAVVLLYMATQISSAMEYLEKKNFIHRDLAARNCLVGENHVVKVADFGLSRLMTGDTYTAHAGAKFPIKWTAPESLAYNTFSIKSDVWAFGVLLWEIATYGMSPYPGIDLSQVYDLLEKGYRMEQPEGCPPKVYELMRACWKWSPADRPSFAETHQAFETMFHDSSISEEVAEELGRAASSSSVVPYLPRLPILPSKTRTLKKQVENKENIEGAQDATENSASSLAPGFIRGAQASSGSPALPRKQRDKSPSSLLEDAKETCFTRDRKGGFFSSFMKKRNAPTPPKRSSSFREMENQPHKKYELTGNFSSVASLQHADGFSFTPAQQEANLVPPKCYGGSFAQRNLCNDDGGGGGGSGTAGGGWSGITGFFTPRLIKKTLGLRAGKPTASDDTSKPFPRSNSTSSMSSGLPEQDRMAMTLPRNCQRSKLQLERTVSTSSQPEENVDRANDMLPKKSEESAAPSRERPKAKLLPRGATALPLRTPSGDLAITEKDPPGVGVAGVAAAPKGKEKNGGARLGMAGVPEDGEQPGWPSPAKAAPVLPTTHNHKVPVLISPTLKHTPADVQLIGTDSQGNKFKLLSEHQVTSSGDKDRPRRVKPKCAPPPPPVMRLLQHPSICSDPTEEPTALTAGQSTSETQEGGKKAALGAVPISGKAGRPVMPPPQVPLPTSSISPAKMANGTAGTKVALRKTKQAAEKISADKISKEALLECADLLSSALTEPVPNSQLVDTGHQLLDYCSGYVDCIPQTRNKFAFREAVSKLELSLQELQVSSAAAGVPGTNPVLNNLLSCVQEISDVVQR
Series [17] deals with Ephrin type-A receptor 4 (Homo sapiens) (UniProt P54764). The experiment in a line: Inhibition of N-terminal His6-tagged recombinant human EphA4 (601 to 892 residues) expressed in baculovirus infected Sf21 cells at 3 uM by filter binding assay relative to control.
Series [18] addresses Protein kinase C alpha type (Homo sapiens) (UniProt P17252). In words: Inhibition of N-terminal His6 tagged recombinant full-length human PKCalpha expressed in baculovirus infected Sf21 cells at 3 uM by filter binding assay relative to control. Put shortly: as §3
Series [19] deals with Protein kinase C iota type (Homo sapiens) (UniProt P41743). The experiment in a line: Inhibition of N-terminal His6-tagged recombinant full-length human PKCiota expressed in Sf21 cells at 3 uM by filter binding assay relative to control. Summed up: as §3
For series [20], the target named is Mitogen-activated protein kinase 11 (Homo sapiens) (UniProt Q15759). The experiment in a line: Inhibition of N-terminal GST fusion protein corresponding to full-length human SAPK2b expressed in Escherichia coli at 3 uM by filter binding assay relative to control. Put shortly:
as §3

Series [21] has as its target Serine/threonine-protein kinase TAO2 (Homo sapiens) (UniProt Q9UL54). The experiment in a line: Inhibition of N-terminal 6His-tagged recombinant human TAO2 expressed in Sf21 cells at 3 uM by filter binding assay relative to control. Put shortly:
as §3

Series [22] addresses Vascular endothelial growth factor receptor 3 (Homo sapiens, UniProt P35916). The experiment in a line: Inhibition of N-terminal GST-tagged recombinant human Flt4 (800 to end residues) expressed in baculovirus infected Sf21 cells by filter binding assay.
The target in series [23] is Tyrosine-protein kinase FRK (Homo sapiens, UniProt P42685). In words: Inhibition of N-terminal 6His-tagged recombinant human PTK5 (218 to end residues) expressed in baculovirus infected Sf21 cells by filter binding assay.
Series [24] concerns the target Insulin receptor (Mus musculus) (UniProt P15208). Particulars: CD-1, dose 30.0 mg/kg, route po, time 21.0 day.

The source made the active and inactive calls. No cut-off for these calls is given here.

Sequence of Insulin receptor (Mus musculus) (P15208 28-748 limits assumed): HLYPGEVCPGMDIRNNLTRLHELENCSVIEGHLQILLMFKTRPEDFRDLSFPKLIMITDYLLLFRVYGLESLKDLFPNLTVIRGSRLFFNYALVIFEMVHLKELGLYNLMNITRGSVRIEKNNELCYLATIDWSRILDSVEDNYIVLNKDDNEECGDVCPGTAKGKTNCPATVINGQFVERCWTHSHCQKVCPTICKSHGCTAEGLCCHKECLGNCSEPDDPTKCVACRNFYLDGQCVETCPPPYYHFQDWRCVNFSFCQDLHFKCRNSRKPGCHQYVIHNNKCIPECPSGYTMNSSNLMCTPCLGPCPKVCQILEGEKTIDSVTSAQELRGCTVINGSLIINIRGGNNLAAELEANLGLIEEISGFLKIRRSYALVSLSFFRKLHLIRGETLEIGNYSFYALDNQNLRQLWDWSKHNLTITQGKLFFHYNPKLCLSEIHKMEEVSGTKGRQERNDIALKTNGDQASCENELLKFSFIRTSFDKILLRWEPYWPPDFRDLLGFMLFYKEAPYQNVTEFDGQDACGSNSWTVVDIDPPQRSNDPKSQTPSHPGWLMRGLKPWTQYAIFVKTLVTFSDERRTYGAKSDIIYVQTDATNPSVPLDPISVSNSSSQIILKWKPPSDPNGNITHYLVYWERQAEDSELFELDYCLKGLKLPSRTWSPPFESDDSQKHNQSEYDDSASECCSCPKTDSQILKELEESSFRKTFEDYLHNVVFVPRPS
Sequence of Insulin receptor (Mus musculus) (P15208 753-1372 limits assumed): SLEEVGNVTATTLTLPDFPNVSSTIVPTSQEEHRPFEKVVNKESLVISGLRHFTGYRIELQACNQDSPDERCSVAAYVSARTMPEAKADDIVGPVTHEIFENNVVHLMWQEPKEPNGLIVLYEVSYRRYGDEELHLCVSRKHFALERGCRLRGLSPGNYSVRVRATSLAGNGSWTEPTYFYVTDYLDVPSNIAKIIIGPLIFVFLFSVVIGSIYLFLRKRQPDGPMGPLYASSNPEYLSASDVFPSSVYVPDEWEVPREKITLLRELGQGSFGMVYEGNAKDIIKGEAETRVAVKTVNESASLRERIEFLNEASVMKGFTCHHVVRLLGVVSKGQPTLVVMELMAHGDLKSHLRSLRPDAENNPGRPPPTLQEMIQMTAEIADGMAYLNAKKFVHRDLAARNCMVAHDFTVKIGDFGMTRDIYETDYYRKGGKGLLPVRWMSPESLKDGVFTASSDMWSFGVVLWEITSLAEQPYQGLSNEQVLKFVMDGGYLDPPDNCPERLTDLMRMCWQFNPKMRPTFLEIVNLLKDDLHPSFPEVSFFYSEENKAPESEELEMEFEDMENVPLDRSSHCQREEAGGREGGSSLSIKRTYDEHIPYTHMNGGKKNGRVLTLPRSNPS
Sequence of Protein kinase C theta type (Q04759 whole entry, the tested form may be a part): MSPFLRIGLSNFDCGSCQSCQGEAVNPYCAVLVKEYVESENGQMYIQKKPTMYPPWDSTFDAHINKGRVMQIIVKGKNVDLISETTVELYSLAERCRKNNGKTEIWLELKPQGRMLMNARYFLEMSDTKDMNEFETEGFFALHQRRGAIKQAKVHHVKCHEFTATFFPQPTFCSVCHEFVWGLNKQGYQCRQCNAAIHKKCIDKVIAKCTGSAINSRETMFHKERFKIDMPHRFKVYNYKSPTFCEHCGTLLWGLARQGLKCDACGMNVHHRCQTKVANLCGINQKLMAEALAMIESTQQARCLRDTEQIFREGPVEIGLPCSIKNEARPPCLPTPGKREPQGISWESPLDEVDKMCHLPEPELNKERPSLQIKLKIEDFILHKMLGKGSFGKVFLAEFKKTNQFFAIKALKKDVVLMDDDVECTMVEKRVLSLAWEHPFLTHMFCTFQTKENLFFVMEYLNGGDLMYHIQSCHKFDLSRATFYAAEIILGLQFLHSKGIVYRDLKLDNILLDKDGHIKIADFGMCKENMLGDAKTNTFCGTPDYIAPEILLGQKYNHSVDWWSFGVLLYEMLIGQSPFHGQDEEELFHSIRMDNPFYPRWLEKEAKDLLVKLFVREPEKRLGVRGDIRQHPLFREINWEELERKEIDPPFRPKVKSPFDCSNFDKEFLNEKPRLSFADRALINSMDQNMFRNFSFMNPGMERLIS

For orientation: IC50 means the midpoint of a concentration-inhibition curve. The term inhibition in vivo denotes the change of the read-out against control, counted positive when it falls. What is called inhibition is the relative decrease from the control value, in per cent. `CCc1cc(Nc2nccc(-c3c(-c4ccc(OC)c(C(=O)Nc5c(F)cccc5F)c4)nc4ccccn34)n2)c(OC)cc1N1CCC(N2CCN(S(C)(=O)=O)CC2)CC1`: the IC50 is above 30000 nM in series [1]; 43 nM in [2]; above 10000 nM in [8]; above 10000 nM in series [9]; above 10000 nM in series [10]; 159 nM in series [22]. Besides, in [23], the IC50 turned out to be 16 nM. Moreover, the outcome in series [3] and in series [4] was Active. In addition, the Activity in series [5] is recorded as above 20%; in [6], “Non-Toxic”. For the same compound, in [7], the inhibition in vivo at 10 mg/kg worked out at 95%. Further, the inhibition in [11] came to 21%; in series [12], 1%; in series [13] it was 0%; in series [14], 21%; in series [15], 39%; in series [16], 33%. Moreover, the inhibition in series [17] was -10%; in series [18], 1%; in series [19], 0%; in series [20], 11%; in series [21], 1%. Moreover, in series [24], the inhibition entry is “inactive”.
